Assay [1] deals with SR. The assay can be described thus: Antitumor activity against human SR cells assessed as growth inhibition at 10 uM relative to control. Particulars: read-out: GI. In kind it is functional. Summed up:
(§1)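 Drug exposure 48 h at 37 °C, 5% CO2. Adherent cells fixed with cold TCA (10% final), suspension cells with TCA (16% final). Stained with 0.4% SRB in 1% acetic acid, dissolved in 10 mM Tris, A515. Growth relative to time-zero and untreated control.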

A further assay has as its system NCI-H23. The assay can be described thus: Antitumor activity against human NCI-H23 cells assessed as growth inhibition at 10 uM relative to control. In kind it is functional. The settings on record: read-out: GI. The essentials: (§2)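 After drug addition, plates were incubated 48 h at 37 °C under 5% CO2. Adherent cells were fixed with cold TCA (10% final, 60 min, 4 °C) and suspension cells with 16% final TCA. Staining used 0.4% SRB in 1% acetic acid, solubilized in 10 mM trizma, read at A515. Percent growth was calculated from time-zero, control and treated absorbances.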

Another assay deals with NCI/ADR-RES. Put plainly: Antitumor activity against human NCI-ADR-RES cells assessed as growth inhibition at 10 uM relative to control. It is filed as functional. The settings on record: read-out: GI. Summed up:
as §2

Another assay concerns MCF7. The assay can be described thus: Antitumor activity against human MCF7 cells assessed as growth inhibition at 10 uM relative to control. In kind it is functional. Particulars: read-out: GI. Summed up: as §2
A further assay deals with Hs-578T. Put plainly: Antitumor activity against human Hs-578T cells assessed as growth inhibition at 10 uM relative to control. Particulars: read-out: GI. It is filed as functional. Summed up:
as §2

The next assay relates to HCC 2998. Put plainly: Antitumor activity against human HCC 2998 cells assessed as growth inhibition at 10 uM relative to control. In kind it is functional. The settings on record: read-out: GI. Summed up:
as §2

The next assay has as its system RPMI-8226. The assay can be described thus: Antitumor activity against human RPMI-8226 cells assessed as growth inhibition at 10 uM relative to control. It is filed as functional. Particulars: read-out: GI. The essentials: as §2
Assay [2] concerns SR. The assay can be described thus: cells. Particulars: Homo sapiens.
For another assay, the system named is TK-10. The assay can be described thus: Antitumor activity against human TK-10 cells assessed as growth inhibition at 10 uM relative to control. In kind it is functional. Particulars: read-out: GI. Summed up:
as §1

Another assay deals with K562. Put plainly: Antitumor activity against human K562 cells assessed as growth inhibition at 10 uM relative to control. It is filed as functional. The settings on record: read-out: GI. The essentials:
as §2

Another assay deals with A549. Put plainly: Antitumor activity against human A549 cells assessed as growth inhibition at 10 uM relative to control. In kind it is functional. Particulars: read-out: GI. Summed up: as §2
The next assay deals with OVCAR-5. The assay can be described thus: Antitumor activity against human OVCAR-5 cells assessed as growth inhibition at 10 uM relative to control. The settings on record: read-out: GI. In kind it is functional. Summed up:
as §2

The next assay concerns SNB-19. Put plainly: Antitumor activity against human SNB-19 cells assessed as growth inhibition at 10 uM relative to control. In kind it is functional. The settings on record: read-out: GI. The essentials: as §1
For the next assay, the system named is Malme-3M. Put plainly: Antitumor activity against human Malme-3M cells assessed as growth inhibition at 10 uM relative to control. In kind it is functional. The settings on record: read-out: GI. Summed up:
as §2

The subject of another assay is CCRF-CEM. Put plainly: Antitumor activity against human CCRF-CEM cells assessed as growth inhibition at 10 uM relative to control. In kind it is functional. The settings on record: read-out: GI. The essentials:
as §2

pIC50: −log10 of the molar value.

With `COc1cc(/C=N/Nc2nc(-c3ccc(Cl)cc3)c(C#N)c(N3CCOCC3)n2)cc(OC)c1OC`, the inhibition of growth at 10 µM with SR [1] is 85.6%; in the assay on NCI-H23 it was 13.3%; in the assay on NCI/ADR-RES it was 59%; in the assay on MCF7, < 35.5%; in the assay with Hs-578T, 14.4%; in the assay on HCC 2998, < 1%. For the same molecule, the inhibition of growth at 10 µM in the assay on RPMI-8226 was determined as 74.6%; in the assay on TK-10, 15.7%; with K562 it was 51.2%; with A549, 41.4%; in the assay on OVCAR-5, 27.9%; in the assay on SNB-19, 14.8%. Moreover, the values for the inhibition of growth at 10 µM with Malme-3M and in the assay with CCRF-CEM were < 1% and 58.1%, respectively. Moreover, in the assay on SR [2], the negative-log IC50 (pIC50) was 6.46.

Consider `N#Cc1c(-c2ccc(Cl)cc2)nc(N/N=C/c2ccc[nH]2)nc1N1CCOCC1`, for which the inhibition of growth at 10 µM with SR [1] is 68.8%; in the assay with NCI-H23 it was < 1%; with NCI/ADR-RES, 15.5%; in the assay on MCF7 it was < 29.3%; in the assay on Hs-578T it was < 1%; in the assay with HCC 2998 it was < 1%. The inhibition of growth at 10 µM was 93.6% in the assay with RPMI-8226; 36.7% in the assay with TK-10; 55.8% with K562; 45.6% in the assay with A549; < 1% in the assay with OVCAR-5; 25.8% in the assay on SNB-19. For the same molecule, the inhibition of growth at 10 µM with Malme-3M was < 11.1%; in the assay on CCRF-CEM, 79.2%. This molecule also gave a negative-log IC50 (pIC50) with SR [2] of 6.11.

As for `CC1=NN(c2nc(-c3ccc(Cl)cc3)c(C#N)c(N3CCOCC3)n2)C(=O)C1`, the inhibition of growth at 10 µM is < 1% in the assay with SR [1]; 19.3% in the assay on NCI-H23; < 1% in the assay on NCI/ADR-RES; 1% in the assay with MCF7; 45.4% with Hs-578T; < 1% in the assay on HCC 2998. The inhibition of growth at 10 µM in the assay with RPMI-8226 is 42.9%; with TK-10 it was < 1%; in the assay with K562 it was < 1%; with A549, < 1%; with OVCAR-5, 15.2%; in the assay on SNB-19, < 1%. For the same molecule, the inhibition of growth at 10 µM with Malme-3M was < 1%; in the assay on CCRF-CEM, 14.1%.

Regarding `N#Cc1c(-c2ccc(Cl)cc2)nc(NN2C(=O)CCC2=O)nc1N1CCOCC1`, the inhibition of growth at 10 µM in the assay with SR [1] was < 1%; in the assay with NCI-H23 it was < 1%; in the assay with NCI/ADR-RES, < 1%; in the assay on MCF7, 1%; with Hs-578T, < 1%; in the assay with HCC 2998 it was < 1%. For the same molecule, the inhibition of growth at 10 µM with RPMI-8226, in the assay on TK-10, in the assay with K562, in the assay with A549, in the assay on OVCAR-5 and in the assay with SNB-19 was < 1% throughout. Moreover, the inhibition of growth at 10 µM with Malme-3M and in the assay with CCRF-CEM was < 1% throughout.

For `N#Cc1c(-c2ccc(Cl)cc2)nc(N/N=C2/C(=O)Nc3ccc(Br)cc32)nc1N1CCOCC1`, the inhibition of growth at 10 µM in the assay on SR [1] is < 1%; in the assay with NCI-H23 it was 11.9%; in the assay on NCI/ADR-RES it was < 1%; in the assay on MCF7 it was 1%; with Hs-578T, < 1%; in the assay with HCC 2998 it was < 1%. Besides, the inhibition of growth at 10 µM in the assay on RPMI-8226, in the assay with TK-10, in the assay on K562, in the assay with A549, in the assay on OVCAR-5 and in the assay on SNB-19 was < 1% throughout. Further, the inhibition of growth at 10 µM with Malme-3M and in the assay with CCRF-CEM was < 1% in each case.

On to `N#Cc1c(-c2ccc(Cl)cc2)nc(N/N=C/c2cccc([N+](=O)[O-])c2)nc1N1CCOCC1`, for which the inhibition of growth at 10 µM is 42.5% with SR [1]; < 1% with NCI-H23; 17.5% with NCI/ADR-RES; < 25.6% in the assay on MCF7; < 1% in the assay with Hs-578T; < 1% in the assay with HCC 2998. Further, the inhibition of growth at 10 µM in the assay on RPMI-8226 amounted to 43.4%; with TK-10, 25.6%; in the assay with K562 it was 33.6%; with A549, 27.2%; with OVCAR-5 it was 10.2%; with SNB-19, 10%. The inhibition of growth at 10 µM is < 1% in the assay on Malme-3M and 25.3% with CCRF-CEM.

Regarding `N#Cc1c(-c2ccc(Cl)cc2)nc(N/N=C2/C(=O)Nc3ccc(Cl)cc32)nc1N1CCOCC1`, the inhibition of growth at 10 µM was < 1% in the assay with SR [1]; 15.2% in the assay with NCI-H23; 11.7% in the assay with NCI/ADR-RES; 1% in the assay with MCF7; < 1% with Hs-578T; < 1% in the assay on HCC 2998. The inhibition of growth at 10 µM in the assay on RPMI-8226, in the assay with TK-10, in the assay on K562, in the assay with A549, with OVCAR-5 and in the assay with SNB-19 was < 1% each time. In addition, the values for the inhibition of growth at 10 µM in the assay with Malme-3M and in the assay with CCRF-CEM were 11.2% and < 1%, respectively.

As to `N#Cc1c(-c2ccc(Cl)cc2)nc(N2NC(=O)CC2=N)nc1N1CCOCC1`, the inhibition of growth at 10 µM in the assay with SR [1] is < 1%; in the assay with NCI-H23 it was < 1%; in the assay on NCI/ADR-RES, < 1%; with MCF7, 1%; in the assay with Hs-578T, < 1%; in the assay on HCC 2998, < 1%. Further, the inhibition of growth at 10 µM in the assay with RPMI-8226, in the assay on TK-10, in the assay with K562, in the assay on A549, in the assay with OVCAR-5 and in the assay on SNB-19 was < 1% throughout. Further, the inhibition of growth at 10 µM in the assay on Malme-3M is 58%; with CCRF-CEM, < 1%.

These data come from ChEMBL document CHEMBL5376013, “Design, synthesis and biological evaluation of novel morpholinopyrimidine-5-carbonitrile derivatives as dual PI3K/mTOR inhibitors” (RSC Med Chem, 2024).
